pIC50: −log10 of the molar value.

We go through 5 molecules from ChEMBL document CHEMBL3414568, “Synthesis and antiproliferative activity of 3-(2-chloroethyl)-5-methyl-6-phenyl-8-(trifluoromethyl)-5,6-dihydropyrazolo[3,4-f][1,2,3,5]tetrazepin-4-(3H)-one” (Eur J Med Chem, 2015).

Test [1] deals with K562. Kind of test: Cell cycle arrest in human K562 cells expressing Bcr-Abl assessed as accumulation at subG0-G1 phase at 30 uM after 48 hrs by propidium iodide staining-based flow cytometry (reference value: 3.21 +/- 0.4%). It is filed as functional. The method, boiled down:
(§1)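 K562 cells cultured with or without 30 µM compound for 24 h and 48 h. Cells washed once in ice-cold PBS, resuspended at 10⁶/mL in hypotonic propidium iodide solution with nonidet P-40 0.03% (v/v) in 0.1% sodium citrate, 30 min incubation, flow cytometry single-parameter DNA histograms. G0-G1/S/G2-M % calculated on cycling cells only; subG0-G1 % on total cell number.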

Test [2] relates to K562. Nature of the test: Cell cycle arrest in human K562 cells expressing Bcr-Abl assessed as accumulation at G0-G1 phase at 30 uM after 48 hrs by propidium iodide staining-based flow cytometry (reference value: 44.65 +/- 6.8%). It is filed as functional. The method, boiled down:
as §1

The nature of test [3]: Cytotoxicity against human HL60R cells expressing p-glycoprotein assessed as growth inhibition after 48 hrs by trypan blue staining-based hemocytometric analysis. It is filed as functional. The method, boiled down:
(§2)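 2 × 10⁵ cells per well in 1 mL complete medium treated with various concentrations from freshly prepared DMSO solution (DMSO ≤0.3% v/v final). After 48 h, trypan blue staining and hemocytometer counting of viable cells, expressed as percentage of control proliferation.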

The test system of test [4] is K562. Nature of the test: Cell cycle arrest in human K562 cells expressing Bcr-Abl assessed as accumulation at S phase at 30 uM after 48 hrs by propidium iodide staining-based flow cytometry (reference value: 43.19 +/- 7%). It is filed as functional. The method, boiled down:
as §1

The subject of test [5] is K562. Kind of test: Cell cycle arrest in human K562 cells expressing Bcr-Abl assessed as accumulation at subG0-G1 phase at 30 uM after 24 hrs by propidium iodide staining-based flow cytometry (reference value: 3.21 +/- 0.4%). It is filed as functional. The gist of the method: as §1
Test [6] concerns K562. Kind of test: Cell cycle arrest in human K562 cells expressing Bcr-Abl assessed as accumulation at S phase at 30 uM after 24 hrs by propidium iodide staining-based flow cytometry (reference value: 43.19 +/- 7%). It is filed as functional. The gist of the method:
as §1

The subject of test [7] is K562. Nature of the test: Cell cycle arrest in human K562 cells expressing Bcr-Abl assessed as accumulation at G0-G1 phase at 30 uM after 24 hrs by propidium iodide staining-based flow cytometry (reference value: 44.65 +/- 6.8%). It is filed as functional. The gist of the method:
as §1

Test [8] in a line: Cytotoxicity against human HL60 cells assessed as growth inhibition after 48 hrs by trypan blue staining-based hemocytometric analysis. It is filed as functional. Particulars: HL-60, 48 h. The gist of the method:
as §2

In test [9] the test system is HepG2. Nature of the test: Induction of apoptosis in human HepG2 cells after 48 hrs by acridine orange/ethidium bromide staining-based fluorescence microscopic analysis. It is filed as functional, cell-based. The settings on record: HepG2, 48 h. The method, boiled down:
(§3)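 After 48 h exposure to various concentrations, 2 × 10⁵ cells centrifuged (300 × g) and resuspended in acridine orange/ethidium bromide dye mixture. Examined under oil immersion, 100× objective, by fluorescence microscopy. Live cells take up acridine orange (green) and exclude ethidium bromide (red); apoptotic and necrotic cells scored morphologically.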

The subject of test [10] is K562. Nature of the test: Induction of apoptosis in human K562 cells expressing Bcr-Abl after 48 hrs by acridine orange/ethidium bromide staining-based fluorescence microscopic analysis. It is filed as functional, cell-based. Particulars: K562, 48 h. The method, boiled down: as §3
The nature of test [11]: Induction of apoptosis in human HL60R cells expressing p-glycoprotein after 48 hrs by acridine orange/ethidium bromide staining-based fluorescence microscopic analysis. It is filed as functional, cell-based. The method, boiled down:
as §3

For test [12], the system named is K562. Nature of the test: Cell cycle arrest in human K562 cells expressing Bcr-Abl assessed as accumulation at G2-M phase at 30 uM after 24 hrs by propidium iodide staining-based flow cytometry (reference value: 12.16 +/- 2.2%). It is filed as functional. The gist of the method: as §1
In test [13] the test system is K562. Kind of test: Cytotoxicity against human K562 cells expressing Bcr-Abl assessed as growth inhibition after 48 hrs by trypan blue staining-based hemocytometric analysis. It is filed as functional. Particulars: K562, 48 h. The method, boiled down: as §2
The next test concerns WiDr. Kind of test: Cytotoxicity against human WiDr cells overexpressing MGMT after 48 hrs by trypan blue staining-based hemocytometric analysis. It is filed as functional, cell-based. The gist of the method: as §2
The subject of test [14] is HepG2. Nature of the test: Cytotoxicity against human HepG2 cells assessed as growth inhibition after 48 hrs by trypan blue staining-based hemocytometric analysis. It is filed as functional. The settings on record: HepG2, 48 h. The gist of the method:
as §2

Test [15] has as its system K562. Nature of the test: Cell cycle arrest in human K562 cells expressing Bcr-Abl assessed as accumulation at G2-M phase at 30 uM after 48 hrs by propidium iodide staining-based flow cytometry (reference value: 12.16 +/- 2.2%). It is filed as functional. The gist of the method:
as §1

In the next test the test system is HL-60. Nature of the test: Induction of apoptosis in human HL60 cells after 48 hrs by acridine orange/ethidium bromide staining-based fluorescence microscopic analysis. It is filed as functional, cell-based. Particulars: HL-60, 48 h. The gist of the method: as §3

On to `CN1C(=O)N(CCCl)N=Nc2c(C(F)(F)F)nn(-c3ccccc3)c21`, for which the Activity is 38.35% in the test on K562 [1]; 40.97% in the test with K562 [2]; 44.24% with K562 [4]; 15% in the test on K562 [5]; 43.59% in the test with K562 [6]; 43.96% in the test with K562 [7]. For the same molecule, the figures for the Activity in the test on K562 [12] and in the test on K562 [15] were 12.45% and 14.79%, respectively. The GI50 is 14 µM in test [3], 9 µM in [8], 18 µM in the test with K562 [13] and 26 µM in the test on HepG2 [14]. The AC50 came out at 43 µM with HepG2 [9], 37 µM in the test with K562 [10], 22 µM in test [11] and 19 µM in the test on HL-60. Further, the negative logarithm of the IC50 (pIC50) in the test on WiDr is 5.64.
`CN1N=Nc2c(C(F)(F)F)nn(-c3ccccc3)c2N(C)C1=O`: the GI50 worked out at 30 µM in test [3], 21 µM in [8] and 40 µM in the test on K562 [13]. The half-maximal activity concentration (AC50) in test [11] stood at 38 µM.
On to `COc1cccc2c1C(=O)c1c(O)c3c(c(O)c1C2=O)C[C@@](O)(C(C)=O)C[C@@H]3O[C@H]1C[C@H](N)[C@H](O)[C@H](C)O1` [DAUNORUBICIN], for which the GI50 in test [3] was determined as 38 µM; in test [8] it was 0.1 µM.
Taken in the same sequence, the figures for `COc1cc([C@@H]2c3cc4c(cc3[C@@H](O[C@@H]3O[C@@H]5CO[C@@H](C)O[C@H]5[C@H](O)[C@H]3O)[C@H]3COC(=O)[C@H]23)OCO4)cc(OC)c1O` [ETOPOSIDE] were greater than 400 µM and 0.4 µM.
In the case of `Cn1nnc2c(C(N)=O)ncn2c1=O` [TEMOZOLOMIDE], the negative logarithm of the IC50 (pIC50) in the test with WiDr was 2.76.
